The full list was thinned out, with hits kept by preference.
INS promoter act: TRM-6 insulin promoter activation; AID 1296; TRM-6 cells (human fetal islet line), insulin promoter eGFP reporter, imaging; plate-scaled: unstimulated 0, stimulated control 100; activation, % at 2 µM; hit rate 0.81% among 130,000;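 active = activation at 2 µM above a set limit, confirmed on inspection of the cell images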;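 also: share of cells whose green reporter signal exceeds an intensity cutoff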
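Assay system: TRM-6 human fetal islet cells, insulin promoter–eGFP reporter; Also added: 0.75 µM tamoxifen as reporter inducer; Schedule: 15 h tamoxifen pre-treatment, 48 h compound treatment at 37 °C; Signal: fixed-cell fluorescence microscopy, eGFP plus Hoechst; Read-out: percent activation from GFP-positive cell fraction; Control set: stimulated and unstimulated wells.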
* hit, by the source's call.

`O=C(NCc1ccccc1)c1ccc(CN2CCOCC2)cc1` gave INS promoter act 7.1.
`COc1ccc(CNC(=O)C(c2cccs2)N(Cc2ccco2)C(=O)Cc2cccs2)cc1` (stereo not drawn) gave INS promoter act 283.8.
`CCOC(=O)C1=C(C)NC(=O)NC1c1ccc(-c2ccccc2F)o1` (stereo not drawn) gave INS promoter act 0.0.
Screening CC1CC(OCC(O)CN2CCN(Cc3ccccc3)CC2)CC(C)(C)C1 (stereo not drawn) returned INS promoter act 100.0.
`O=C(O)c1sc2cc(C(F)(F)F)cnc2c1-c1ccccn1` gave INS promoter act 9.1.
`CN(C)c1ccc(NC(=O)COC(=O)CCC(=O)c2ccc(F)cc2)cc1` gave INS promoter act -2.9.
Screening O=C(CCCCCn1c(=S)[nH]c2cc3c(cc2c1=O)OCO3)N1CCN(C2CCCCC2)CC1 returned INS promoter act 6.7.
Screening O=C(C1CCC(CNc2nc(=S)[nH]c3ccccc23)CC1)N1CCN(c2ccc(F)cc2)CC1 (stereo not drawn) returned INS promoter act 8.1.
CC1=NN(c2ccccc2)C(=O)/C1=C/C=C/c1ccc(N(C)C)cc1 was read as INS promoter act 0.0.
CN(C1CCS(=O)(=O)C1)S(=O)C12CC3CC(CC(C3)C1)C2 (stereo not drawn) was read as INS promoter act 0.0.
`N#Cc1ccc(-c2ccccc2)nc1SCC(=O)c1cc2ccccc2oc1=O` gave INS promoter act 9.1.
Screening CCC(=O)N(Cc1cc2cc(OC)ccc2[nH]c1=O)c1ccc(C)cc1C returned INS promoter act 236.4*.
O=[N+]([O-])c1ccc(N/N=C/c2sc(N3CCOCC3)nc2-c2ccccc2)c(S(=O)(=O)Nc2ccc(Cl)cc2)c1 was read as INS promoter act 488.2*.
`N#Cc1c(N)nc2c(c1-c1ccncc1)CCCCCC2` gave INS promoter act 450.0*.
`CCOCCCn1c(=S)[nH]c2cc(C(=O)N3CCC(C(N)=O)(N4CCCCC4)CC3)ccc2c1=O` gave INS promoter act -6.7.
Screening O=C(O)c1ccc(COc2ccc(Cl)cc2)o1 returned INS promoter act 7.7.
For COc1cccc(C2=NN(C(=O)c3cccs3)C(O)(C(F)(F)F)C2)c1 (stereo not drawn) the results were INS promoter act 7.1.
For CCN(CC)c1ccc(/C=C(/C#N)c2nc3ccc(C)cc3[nH]2)c(OC(C)C)c1 the results were INS promoter act 244.8*.
`O=c1c2ccccc2nnn1CSc1nc2ccccc2c(=O)n1CCCO` gave INS promoter act 9.1.
`CCC(C)NS(=O)(=O)c1ccc(F)c(C(=O)Nc2c(F)cc(F)cc2Br)c1` (stereo not drawn) gave INS promoter act 142.9.
`O=C(c1ccc(-c2ccccc2)cc1)N1CCCC1` gave INS promoter act 9.7.
`O=C(c1ccccc1)c1ccc(OCC(O)CN2CCOCC2)cc1` (stereo not drawn) gave INS promoter act 233.3.
Screening Cc1ccc(C(=O)NCc2n[nH]c(=S)n2-c2ccccc2)cc1[N+](=O)[O-] returned INS promoter act 7.7.
Cc1csc(NC(=O)c2ccccc2C(=O)O)n1 was read as INS promoter act 6.9.
For S=c1[nH]nc(-c2ccco2)n1Cc1ccccc1 the results were INS promoter act 407.1*.
Cc1cc(N2CCCC2=O)cc(C)c1CN1C(=O)c2ccccc2C1=O was read as INS promoter act 144.7.
For CCn1c(SCC(=O)Nc2cccc(NC(=O)c3cccs3)c2)nnc1-c1ccncc1 the results were INS promoter act 0.0.
O=S(=O)(NCCSc1ccccn1)c1ccc(Br)cc1 was read as INS promoter act -7.1.
`CSCCC(NC(=O)c1ccc(Cl)cc1)C(=O)NC(C)(C)C` (stereo not drawn) gave INS promoter act 4.3.
`COc1ccc(-n2c(C)cc(C(=O)NC3CCCCC3)c2C)cc1` gave INS promoter act -8.3.
For Cc1c(NC(=O)OC(C)C)sc(=S)n1C the results were INS promoter act 7.7.
COC(=O)c1ccc(COc2ccc(-c3nnn(CC(=O)NC(C)(C)C)n3)cc2)cc1 was read as INS promoter act 0.0.
CCN1/C(=C/C(C)=C/c2sc3ccccc3[n+]2CC)Sc2ccccc21 was read as INS promoter act 640.7*.
`CCOC(=O)C1=C(N)OC(CCl)=C(C#N)C1c1ccsc1` (stereo not drawn) gave INS promoter act 0.0.
For Cc1ccc(N(CC(=O)Nc2ccccc2-c2ccccc2)S(=O)(=O)c2ccccc2)cc1 the results were INS promoter act 7.9.
COc1ccc(C2Nc3ccccc3C(=O)N2c2ccc(C)cc2)cc1Cn1nc(C)c([N+](=O)[O-])c1C (stereo not drawn) was read as INS promoter act 129.0*.
`COc1ccc(CNC(=O)C(c2ccco2)N(Cc2cccs2)C(=O)Cc2cccs2)cc1` (stereo not drawn) gave INS promoter act 80.0*.
`CC(=O)c1cccc(N(CC(=O)Nc2ccc(F)cc2)S(C)(=O)=O)c1` gave INS promoter act 2.6.
`COc1ccccc1NC(=O)CSc1nnc(-c2ccco2)n1Cc1ccco1` gave INS promoter act 7.7.
Cc1cc(C)c(Cc2c(C)nc3c(C(=O)NCc4ccco4)cnn3c2C)c(C)c1 was read as INS promoter act -2.8.
`COc1cc(/C=C(\C#N)c2nc3ccccc3n2C)cc(OC)c1O` gave INS promoter act 478.6*.
